Here are results for ten compounds from ChEMBL document CHEMBL1144469, “Comprehensive analysis of the effects of ordinary nutrients on hepatitis C virus RNA replication in cell culture” (Antimicrob Agents Chemother, 2007).

Data set [1] can be described thus: Cytotoxicity against human OR6 cells after 120 hrs by cell viability assay. In kind it is cell-based. The note with it: or6, 120 h. In outline: (§1)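 For viability, OR6 cells are plated in triplicate and grown 24 h: 4.5–5 × 10^4 cells (72 h assay) or 1–1.5 × 10^4 cells (120 h assay). Nutrients are then applied for 72 or 120 h. Viable cells are counted by trypan blue exclusion and expressed as % of the untreated cell number.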

The subject of data set [2] is Hepatitis C virus. Nature of the data set: Antiviral activity against HCV assessed as suppression of HCV RNA replication in ORN/3-5B/KE/poly cells after 72 hrs by luciferase reporter assay. In kind it is functional, organism-based. The note with it: Hepacivirus hominis. In outline: (§2)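 Polyclonal HuH-7 lines carrying either genome-length (ORN/C-5B/KE/poly) or subgenomic (ORN/3-5B/KE/poly) HCV-O genotype 1b RNA with a Renilla luciferase reporter are kept in DMEM with 10% FBS and G418 300 μg/ml. They are treated as in the OR6 assay for 72 h. Renilla luciferase is then measured and expressed as % of untreated cells.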

Data set [3] in a line: Cytotoxicity against human OR6 cells after 72 hrs. In kind it is cell-based. The note with it: or6, 72 h. In outline:
as §1

Data set [4] concerns Hepatitis C virus. Nature of the data set: Antiviral activity against HCV assessed as inhibition of HCV RNA replication in OR6 cells after 72 hrs by luciferase reporter assay. In kind it is functional, organism-based, Hepacivirus hominis. The note with it: OR6, 72 h. In outline:
(§3)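 OR6 cells (HuH-7 carrying genome-length HCV-O genotype 1b RNA with a Renilla luciferase-NeoR fusion) are seeded in triplicate, 1.0–1.5 × 10^4 per well, and grown 24 h. Nutrients are then added for 72 h, or 24 h in the time course. Renilla luciferase is read from cell lysates and expressed as % of untreated cells. Liposoluble nutrients are carried in DMSO or ethanol at 0.1% final. EC50 is obtained by sigmoid regression.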
(In a reporter assay the amount or activity of a reporter protein is the signal.)

Data set [5] is described as follows: Cytotoxicity against human OR6 cells after 120 hrs. The note with it: or6, 120 h. In kind it is cell-based. In outline: as §1
Data set [6] has as its system Hepatitis C virus. The experiment in a line: Antiviral activity against HCV assessed as suppression of HCV RNA replication in ORN/C-5B/KE/poly cells after 72 hrs by luciferase reporter assay. In kind it is functional. The note with it: Hepacivirus hominis. In outline: as §2
Data set [7] has as its system Hepatitis C virus. The experiment in a line: Antiviral activity against HCV assessed as inhibition of HCV RNA replication in OR6 cells after 24 hrs by luciferase reporter assay. In kind it is functional, organism-based. The note with it: Hepacivirus hominis. In outline:
as §3

Data set [8] has as its system Hepatitis C virus. The experiment in a line: Enhancement of HCV RNA replication in ORN/3-5B/KE/poly cells after 72 hrs by luciferase reporter assay. In kind it is functional, organism-based. The note with it: Hepacivirus hominis. In outline: as §2
The test system of data set [9] is Hepatitis C virus. The experiment in a line: Enhancement of HCV RNA replication in OR6 cells after 72 hrs by luciferase reporter assay. In kind it is functional, organism-based. The note with it: Hepacivirus hominis. In outline:
as §3

The test system of data set [10] is Hepatitis C virus. Nature of the data set: Enhancement of HCV RNA replication in ORN/C-5B/KE/poly cells after 72 hrs by luciferase reporter assay. In kind it is functional, organism-based. The note with it: Hepacivirus hominis. In outline: as §2
For data set [11], the system named is Hepatitis C virus. Nature of the data set: Antiviral activity against HCV assessed as inhibition of HCV RNA replication in OR6 cells at 50 uM after 120 hrs by luciferase reporter assay. The note with it: OR6, 120 h. In kind it is functional, Hepacivirus hominis. In outline: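 The time course uses OR6 cells (HuH-7, genome-length HCV genotype 1b RL reporter), 0.5 × 10^4 cells per well in triplicate, grown 24 h before exposure. Treatment runs 120 h at the stated 50 μM. Renilla luciferase activity in lysates is given as % of untreated control.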

Activity calls are given as the source filed them. The calls are words filed in the database; no cut-off is given here.

Take `CC1=C(/C=C/C(C)=C/C=C/C(C)=C/C=C/C=C(C)/C=C/C=C(C)/C=C/C2=C(C)CCCC2(C)C)C(C)(C)CCC1` [BETA CAROTENE]: the Activity entry in data set [1], in [3] and in data set [5] was “Non-toxic” throughout. The outcome in the data set with Hepatitis C virus [2], in the data set on Hepatitis C virus [6] and with Hepatitis C virus [7] was Active. In addition, in the data set with Hepatitis C virus [4], the 50% effective concentration (EC50) came out at 6.3 µM.
Consider VITAMIN E, for which the result in the data set with Hepatitis C virus [6], in the data set with Hepatitis C virus [9] and in the data set on Hepatitis C virus [10] was Active. For the same compound, the result in the data set with Hepatitis C virus [8] was inactive.
With `CC1=C(/C=C/C(C)=C/C=C/C(C)=C/CO)C(C)(C)CCC1`, in the data set with Hepatitis C virus [9], the outcome was Active.
In the case of `CCCCC/C=C\C/C=C\C/C=C\C/C=C\CCCC(=O)O` [ARACHIDONIC ACID], the EC50 in the data set on Hepatitis C virus [4] stood at 22.1 µM.
In the case of `O=[Se](=O)(O)O`, the result in the data set on Hepatitis C virus [9] was Active.
Turning to `CCCCC/C=C\C/C=C\CCCCCCCC(=O)O` [LINOLEIC ACID], the Activity entry in [1], in data set [3] and in [5] was “Non-toxic” each time. In addition, the result in the data set on Hepatitis C virus [2] and in the data set on Hepatitis C virus [6] was Active. Moreover, the inhibition at 50 µM in the data set with Hepatitis C virus [11] was found to be 90%. In the data set on Hepatitis C virus [4], the EC50 was 20.2 µM.
For `C=C1CC[C@H](O)C/C1=C/C=C1\CCC[C@]2(C)[C@@H]([C@H](C)/C=C/[C@H](C)C(C)C)CC[C@@H]12` [ERGOCALCIFEROL], the Activity entry in data set [1], in data set [3] and in data set [5] was “Non-toxic” throughout. Moreover, the result with Hepatitis C virus [2], in the data set with Hepatitis C virus [6] and in the data set with Hepatitis C virus [7] was Active. In addition, the EC50 in the data set with Hepatitis C virus [4] was determined as 3.8 µM.
On to `CC/C=C\C/C=C\C/C=C\C/C=C\C/C=C\C/C=C\CCC(=O)O` [DOCONEXENT], for which the EC50 in the data set with Hepatitis C virus [4] stood at 37 µM.
As for `CC/C=C\C/C=C\C/C=C\C/C=C\C/C=C\CCCC(=O)O` [ICOSAPENT], the EC50 with Hepatitis C virus [4] stood at 36.2 µM.
Turning to `O=C1O[C@H]([C@@H](O)CO)C(O)=C1O`, in the data set with Hepatitis C virus [9], the result was Active.

By EC50 is commonly meant the concentration at which the effect is half-maximal. The term inhibition denotes how much of the control response was suppressed.
